Assay outcomes deposited in PubChem by several laboratories.
sEH inh: blocks human soluble epoxide hydrolase activity; recombinant human sEH enzymatic activity assay; inhibition, % at 2 µM; actives 0.34% (n = 91,000); AID 707; in the data active = inhibition above about 80%
ERb coact inh: ER-beta (human) coactivator binding inhibition. TR-FRET ER-beta LBD / SRC1-Cy5 peptide binding; receptor agonist-loaded with 1 µM estradiol. inhibition, % at 25.6 µM. actives 1.3% (n = 86,000). AID 633;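 active = compounds whose percent inhibition of the receptor-coactivator binding signal exceeds about 50% in the single-dose screen, limit read from the data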;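 note: 0% = receptor plus peptide wells without compound and 100% = peptide-only wells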
Target sequence (Q92731 whole entry, looked up, the tested form may be a part): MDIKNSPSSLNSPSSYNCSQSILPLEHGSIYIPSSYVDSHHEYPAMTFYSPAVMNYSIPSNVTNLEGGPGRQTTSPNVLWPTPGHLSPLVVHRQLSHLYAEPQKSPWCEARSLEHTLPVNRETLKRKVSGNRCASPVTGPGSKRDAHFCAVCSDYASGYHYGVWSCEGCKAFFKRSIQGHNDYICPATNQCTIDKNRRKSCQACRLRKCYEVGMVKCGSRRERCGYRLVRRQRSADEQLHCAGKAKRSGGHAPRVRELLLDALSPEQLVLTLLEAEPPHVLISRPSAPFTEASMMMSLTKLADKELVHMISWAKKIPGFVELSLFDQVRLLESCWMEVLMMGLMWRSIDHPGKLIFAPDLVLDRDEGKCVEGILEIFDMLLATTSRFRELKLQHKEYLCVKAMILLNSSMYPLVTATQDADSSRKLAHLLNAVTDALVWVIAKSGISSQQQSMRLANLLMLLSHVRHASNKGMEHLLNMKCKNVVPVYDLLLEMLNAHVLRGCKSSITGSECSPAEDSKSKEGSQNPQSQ
HIV Rev-RRE inh: inhibitors of HIV-1 Rev-RRE RNA interaction; P05866; Rev peptide-RRE RNA binding, FRET; inhibition, % at 8 µM; actives 0.79% (n = 97,000); AID 704;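 active = inhibition above the screen-wide mean plus 3 SD, cut at about 35% in these data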;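 note: 0% = median DMSO wells and 100% = median Neomycin B control wells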
Target sequence (P05866 whole entry, looked up): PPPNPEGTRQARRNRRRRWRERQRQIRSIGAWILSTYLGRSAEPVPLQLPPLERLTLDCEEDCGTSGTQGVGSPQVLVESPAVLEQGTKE
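Assay system: labelled RRE RNA duplex and labelled Rev peptide / Medium: HEPES pH 7.5 salt buffer with EDTA / Reagent: labelled Rev peptide / Schedule: 5 + 15 min at 25 °C / Signal: FRET, excitation 480 nm, emission 540 nm donor and 671 nm acceptor / Benchmarks: DMSO and neomycin B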
ERa coact pot: ER-alpha (human) coactivator binding potentiation. TR-FRET ERalpha-LBD/SRC-Cy5 coactivator binding, 2 h; 100 = basal binding, no effect. coactivator binding (% of control), % at 25.6 µM. actives 1.3% (n = 86,000); in the data active = activity above about 200%;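 note: binding measured in presence of low estradiol as agonist stimulus; 0% = peptide alone without receptor and 100% = receptor with peptide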
ERa coact inh: blocks coactivator binding to human estrogen receptor alpha; actives 1.7% (n = 86,000); inhibition, % at 25.6 µM; P03372; TR-FRET ER-alpha LBD / SRC-1 peptide, estradiol-bound; in the data active = inhibition above about 50%;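 note: 0% = receptor plus peptide control and 100% = peptide only without receptor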
sEH act: increases human soluble epoxide hydrolase activity | AID 717 | purified human sEH enzymatic activity, activator screen | activation, % at 2 µM | P34913 | actives 0.04% (n = 91,000); in the data active = activation above about 37%
An asterisk follows results filed as active; . = no result shown; [ ] = another dose, or the depositor's remark. Compounds with a hit are over-represented: about 3.5% of the library has one in this group of screens.

SMILES	sEH inh	ERb coact inh	HIV Rev-RRE inh	ERa coact pot	ERa coact inh	sEH act
O=c1c2ccccc2c2c(O)nc(-c3ccccc3)n2n1Cc1ccccc1	-3.6	.	7.2	.	.	1.5
COc1ccc(-n2nnnc2SCC(=O)Nc2ccc3c(c2)OCCO3)cc1OC	38.9	24.1	3.8	210.0*	35.8	-39.9
CC1Cc2ccccc2N1C(=O)Cn1c(=O)cc(O)c2ccccc21 (configuration not stated)	17.4	-8.2	2.1	99.5	2.9	-15.0
Cc1ccc(-n2nnnc2SCC(=O)Nc2cccc(NC(=O)c3ccco3)c2)cc1C	16.9	34.8	1.1	122.8	79.4*	-15.8
O=C(NCCN1CCOCC1)c1ccc2c(c1)N(Cc1ccccc1)C(=O)CS2	20.7	-0.7	4.7	116.2	-4.7	-20.8
CC12COC3(C(=O)Nc4cccnc4)CC1CCC32C (configuration not stated)	2.0	-3.8	43.6*	99.7	-6.9	2.0
CN(CCCNC(=O)Cn1cc2c(n1)CCCC2)C1CCCCC1	-5.0	-10.4	4.0	129.6	-6.3	3.4
N#Cc1c(Sc2ncc(C(F)(F)F)cc2Cl)nsc1C/C=N\OCc1c(F)cccc1Cl	-7.7	-7.0	61.3*	111.4	-2.9	10.1
Cc1nc2ccc(S(=O)(=O)NCC(=O)NCCN3CCCCCC3)cc2s1	-4.5	22.4	8.7	54.5	57.1*[fluorescence artefact?]	8.7
Cc1ccc(S(=O)(=O)N2CCN(C(=O)C3=COCCO3)CC2)cc1C	-1.8	-5.0	8.7	88.5	-7.6	4.9
CC1(C)Cc2ccccc2-c2nnc(SCC(=O)Nc3ccc4c(c3)OCO4)n21	-10.8	0.8	13.5	129.0	9.1	9.7
O=C1c2ccccc2-c2cccc(NS(=O)(=O)c3ccc(C(F)(F)F)cc3)c21	-0.7	.	100.4*[fluorescence artefact?]	.	.	3.1
CCCCCCN=CC1=C(O)C(C(=O)OC)C(C)(C)CC1=O (configuration not stated)	4.3	60.2*	-0.2	54.0	42.2	-4.0
O=C(c1cccs1)n1nc(-c2ccco2)nc1SCc1ccccc1	-0.6	-8.0	13.9	133.9	17.4	0.9
COc1ccc(/C=C2/C(=O)N=C(N)N2C)cc1OC	2.6	-11.5	11.2	98.5	-12.2	0.0
O=C1CCN2C=Nc3cccc4ccc1c2c34	-16.1	.	129.7*[fluorescence artefact?]	.	.	14.6
COc1ccc(C2C(C#N)=C(N)OC(C(C)(C)C)=C2C#N)cc1OC (configuration not stated)	.	1.2	3.5	118.0	-13.2	.
Cc1n[nH]c(=O)nc1Nc1ccc(O)cc1	-10.9	16.2	-1.4	85.2	-3.4	7.0
O=C1N=C(N2CCOCC2)S/C1=C/c1cccs1	3.0	.	3.2	.	.	-2.2
CCOc1ccc(Cn2nnc(C(=O)NCc3ccc(OC)cc3)c2N)cc1	-0.5	6.7	-3.5	227.7*	2.4	0.2
O=C1c2ccccc2-c2onc3ccc(Oc4ccccc4)c1c23	2.9	41.2	64.3*	59.8	76.3*[fluorescence artefact?]	-0.4
CCN(CC)S(=O)(=O)c1cccc(C(=O)Nc2ccc(C#N)cc2)c1	.	-3.5	.	105.9	-2.3	.
O=[n+]1c2c(n([O-])c3cc(F)c(N4CCCC4)cc31)CCCC2	12.2	41.1	79.2*[fluorescence artefact?]	82.2	19.6	-11.9
CCOC(=O)c1ccc2c(c1)nc(SC/C(O)=C(\C#N)c1nc3ccccc3[nH]1)n2CC	.	21.2	.	113.9	-2.9	.
O=C(COc1ccc2oc(-c3ccccc3)cc(=O)c2c1)NCc1ccco1	.	26.3	4.8	104.1	40.2	.
SMILES	sEH inh	ERb coact inh	HIV Rev-RRE inh	ERa coact pot	ERa coact inh	sEH act
CCN(CC(=O)NC1CCS(=O)(=O)C1)C(=O)C(c1ccccc1)c1ccccc1 (configuration not stated)	5.2	-31.8	3.6	100.8	-27.5	-4.1
COC(=O)c1sccc1NC(=O)Cn1nnc(-c2ccc(C)cc2)n1	-0.7	2.8	16.9	212.1*	13.6	-1.8
COc1cc2c3nnc(-c4ccc(F)cc4)c-3cn(Cc3ccc(C)cc3)c2cc1OC	-1.1	51.1*[fluorescence artefact?]	10.0	591.4*[fluorescence artefact?]	6.4	0.1
CCN(CC)c1ccc2c(c1)oc(=O)c1c(Cl)cc(=O)oc12	-9.6	-7.2	129.1*[fluorescence artefact?]	308.9*	-6.2	12.8
O=C1C2CC=C(Cl)CC2C(=O)N1CCCCCCN1C(=O)C2CC=C(Cl)CC2C1=O (configuration not stated)	-1.5	43.9	29.0	195.3	56.0*	0.5
COc1cccc2cc(C(=O)Nc3cccc(C)n3)c(=O)oc12	.	25.4	.	253.2*	34.6	.
O=C(Nc1ccc2nc(-c3cccs3)[nH]c2c1)c1cccs1	-2.5	20.9	9.7	88.6	-3.2	0.7
Cc1sccc1C1C(C#N)=C(N)SC(N)=C1C#N	5.0	-18.6	74.6*	65.3	-22.7	-3.9
CCOc1ccc(N=C2NC(=O)S/C2=C\c2ccc(OC)cc2)cc1	-5.7	50.5*	1.4	194.1	67.2*	4.7
CC(NC(=O)CSc1nc2ccccc2n1CCC#N)c1ccc(F)cc1 (configuration not stated)	1.6	-0.8	7.0	86.9	-5.9	-3.5
COc1ccccc1N1CCN(C/C(O)=C(\C#N)c2nc(-c3ccccc3)cs2)CC1	-9.3	31.3	-0.2	72.8	35.1	11.0
CC1Oc2ccccc2C=C1/C=C1/SC(N2CCOCC2)=NC1=O (configuration not stated)	-6.0	.	36.9*	.	.	6.4
CC(C)N(CC#CCC1(O)c2ccccc2-c2ccccc21)CCO	8.8	.	-1.2	.	.	-10.7
O=C(Cn1nc(Cl)nc1Cl)c1cc2ccccc2oc1=O	-8.8	36.7	2.9	81.1	54.6*[fluorescence artefact?]	9.2
CCOc1ccc2nc(NC(=O)CSc3nc(SC)ns3)sc2c1	-8.3	.	-4.9	.	.	10.8
Cc1cc(=O)oc(C)c1C(=O)OCC(=O)c1ccc(Br)cc1	7.5	19.0	9.5	99.3	25.5	-2.8
O=[N+]([O-])c1ccccc1N/N=C/c1c[nH]c2ccccc12	0.7	.	3.1	.	.	1.4
Cn1cccc1-c1nc2ccc(NC(=O)c3ccco3)cc2[nH]1	1.5	-6.9	3.1	94.1	-19.3	-3.2
O=C(Nc1ccccc1C(=O)O)c1ccc2ccccc2n1	1.4	90.7*[fluorescence artefact?]	2.4	94.3	1.4	-1.3
COc1ccc(-c2nnc(SCC(=O)c3cc(C)n(Cc4cccs4)c3C)o2)cc1	-6.6	37.6	-0.9	302.8*	52.4*[fluorescence artefact?]	4.5
CC(=O)Nc1c2c(nn1-c1ccc(C)cc1C)CSC2	12.4	2.1	5.9	104.4	-2.2	-9.1
O=C(CSc1nnc(-c2cccnc2)o1)c1cc2ccccc2oc1=O	-6.8	3.0	1.6	220.7*	-3.8	4.8
N#CC1=C(N)Oc2cc(O)ccc2C1c1ccccc1 (configuration not stated)	.	2.8	.	80.0	0.7	.
COc1cc(/C=C2/C(=N)N3C=CSC3=NC2=O)ccc1OCCCOc1c(C)cccc1C	-7.1	43.5	15.5	120.0	89.9*[fluorescence artefact?]	6.8
